“And” between values parts separate entries of the source, which are not always exact repeats. Identical values can stand only once.
Experiments:
[1] = test system: HEK-293T; assay: Multiplex assay against HEK293T; format: toxicity, cell-based; details: human, number of replicates 2
Method in brief: (§1)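 Cells were classed with CellPathfinder machine-learning gating, first as Hoechst high-intensity objects or normal cells, then (normal cells) as healthy, pyknosed or fragmented nuclei, and finally (pyknosed cells) as mitotic or apoptotic. Staining of live cells at seeding used Hoechst33342, BioTracker Green Microtubule Cytoskeleton Dye, MitoTracker Red and Annexin V Alexa Fluor 680, with imaging on a CQ1 microscope at 37°C and 5% CO2 after compound addition. Tubulin, mitochondrial-mass and membrane-permeability phenotypes are per cents of healthy-nucleus cells.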

[2] = test system: U2OS; assay: Multiplex assay against U2OS; format: toxicity, cell-based; details: human, number of replicates 2; method in brief: as §1
[3] = 12 h, 1 µM, compound concentration 1 uM
[4] = 12 h, 10 µM, compound concentration 10 uM
[5] = 24 h, 1 µM, compound concentration 1 uM
[6] = 24 h, 10 µM, compound concentration 10 uM
[7] = 48 h, 1 µM, compound concentration 1 uM
[8] = 48 h, 10 µM, compound concentration 10 uM

For `Cc1cc(-c2cnc(N)c3c(-c4ccc5scnc5c4)csc23)n(C)n1`, the “Population Apoptotic (%)” value [1, 3] was 53% and 52%, the “Population Fragmented Nuclei (%)” value [1, 3] was 5% and 2% and the “Population Healthy Nuclei (%)” value [1, 3] was 81% and 85%. The “Population Hoechst High Intensity Objects (%)” value [1, 3] was 7% and 6%, the “Population Membrane Permeable-Phenotype (%)” value [1, 3] was 3% and 1% and the “Population Mitochondria Different-Phenotype (%)” value [1, 3] was 21% and 11%. The “Population Mitotic Cells (%)” value [1, 3] was 46% and 47%, the “Population Normal (%)” value [1, 3] was 92% and 93% and the “Population Pyknosed Nuclei (%)” value [1, 3] was 13% and 11%. For the same compound, the “Population Tubulin-Different-Phenotype (%)” value [1, 3] was 61% and 56%, the “Total Cell Count” value [1, 3] was 648 and 641 and the “Population Apoptotic (%)” value [1, 4] was 45% and 68%. For the same compound, the “Population Fragmented Nuclei (%)” value [1, 4] was 4% and 3%, the “Population Healthy Nuclei (%)” value [1, 4] was 77% and 84% and the “Population Hoechst High Intensity Objects (%)” value [1, 4] was 17% and 13%. For the same compound, the “Population Membrane Permeable-Phenotype (%)” value [1, 4] was 4% and 2%, the “Population Mitochondria Different-Phenotype (%)” value [1, 4] was 59% and 57% and the “Population Mitotic Cells (%)” value [1, 4] was 54% and 31%. For the same compound, the “Population Normal (%)” value [1, 4] was 82% and 86%, the “Population Pyknosed Nuclei (%)” value [1, 4] was 17% and 12% and the “Population Tubulin-Different-Phenotype (%)” value [1, 4] was 92% and 91%. The “Total Cell Count” value [1, 4] was 429 and 378, the “Population Apoptotic (%)” value [1, 5] was 49% and 53% and the “Population Fragmented Nuclei (%)” value [1, 5] was 7% and 6%. For the same compound, the “Population Healthy Nuclei (%)” value [1, 5] was 85% and 86%, the “Population Hoechst High Intensity Objects (%)” value [1, 5] was 8% and 9% and the “Population Membrane Permeable-Phenotype (%)” value [1, 5] was 3% and 1%. For the same compound, the “Population Mitochondria Different-Phenotype (%)” value [1, 5] was 10% and 4%, the “Population Mitotic Cells (%)” value [1, 5] was 50% and 46% and the “Population Normal (%)” value [1, 5] was 91% and 90%. The “Population Pyknosed Nuclei (%)” value [1, 5] was 7%, the “Population Tubulin-Different-Phenotype (%)” value [1, 5] was 38% and 39% and the “Total Cell Count” value [1, 5] was 943 and 990. The “Population Apoptotic (%)” value [1, 6] was 56% and 69%, the “Population Fragmented Nuclei (%)” value [1, 6] was 6% and 3% and the “Population Healthy Nuclei (%)” value [1, 6] was 79% and 82%. The “Population Hoechst High Intensity Objects (%)” value [1, 6] was 17% and 13%, the “Population Membrane Permeable-Phenotype (%)” value [1, 6] was 2% and 1% and the “Population Mitochondria Different-Phenotype (%)” value [1, 6] was 65%. For the same compound, the “Population Mitotic Cells (%)” value [1, 6] was 43% and 30%, the “Population Normal (%)” value [1, 6] was 82% and 86% and the “Population Pyknosed Nuclei (%)” value [1, 6] was 14%. For the same compound, the “Population Tubulin-Different-Phenotype (%)” value [1, 6] was 94% and 92%, the “Total Cell Count” value [1, 6] was 457 and 429 and the “Population Apoptotic (%)” value [1, 7] was 17% and 10%. The “Population Fragmented Nuclei (%)” value [1, 7] was 14% and 9%, the “Population Healthy Nuclei (%)” value [1, 7] was 83% and 86% and the “Population Hoechst High Intensity Objects (%)” value [1, 7] was 9% and 10%. For the same compound, the “Population Membrane Permeable-Phenotype (%)” value [1, 7] was 6% and 2%, the “Population Mitochondria Different-Phenotype (%)” value [1, 7] was 0% and the “Population Mitotic Cells (%)” value [1, 7] was 82% and 89%. For the same compound, the “Population Normal (%)” value [1, 7] was 90% and 89%, the “Population Pyknosed Nuclei (%)” value [1, 7] was 2% and 4% and the “Population Tubulin-Different-Phenotype (%)” value [1, 7] was 19%. For the same compound, the “Total Cell Count” value [1, 7] was 2410 and 2184, the “Population Apoptotic (%)” value [1, 8] was 62% and 80% and the “Population Fragmented Nuclei (%)” value [1, 8] was 9%. The “Population Healthy Nuclei (%)” value [1, 8] was 85% and 84%, the “Population Hoechst High Intensity Objects (%)” value [1, 8] was 17% and the “Population Membrane Permeable-Phenotype (%)” value [1, 8] was 7% and 2%. The “Population Mitochondria Different-Phenotype (%)” value [1, 8] was 24% and 30%, the “Population Mitotic Cells (%)” value [1, 8] was 37% and 20% and the “Population Normal (%)” value [1, 8] was 82%. The “Population Pyknosed Nuclei (%)” value [1, 8] was 5%, the “Population Tubulin-Different-Phenotype (%)” value [1, 8] was 89% and 92% and the “Total Cell Count” value [1, 8] was 772 and 677. For the same compound, the “Population Apoptotic (%)” value [2, 3] was 50% and 66%, the “Population Fragmented Nuclei (%)” value [2, 3] was 8% and 7% and the “Population Healthy Nuclei (%)” value [2, 3] was 86% and 83%. For the same compound, the “Population Hoechst High Intensity Objects (%)” value [2, 3] was 0%, the “Population Membrane Permeable-Phenotype (%)” value [2, 3] was 0% and 1% and the “Population Mitochondria Different-Phenotype (%)” value [2, 3] was 0%. For the same compound, the “Population Mitotic Cells (%)” value [2, 3] was 50% and 33%, the “Population Normal (%)” value [2, 3] was 100% and the “Population Pyknosed Nuclei (%)” value [2, 3] was 4% and 8%. For the same compound, the “Population Tubulin-Different-Phenotype (%)” value [2, 3] was 75% and 76%, the “Total Cell Count” value [2, 3] was 46 and 136 and the “Population Apoptotic (%)” value [2, 4] was 66% and 65%. The “Population Healthy Nuclei (%)” value [2, 4] was 56% and 80%, the “Population Hoechst High Intensity Objects (%)” value [2, 4] was 0% and the “Population Membrane Permeable-Phenotype (%)” value [2, 4] was 8% and 11%. For the same compound, the “Population Mitochondria Different-Phenotype (%)” value [2, 4] was 17% and 15%, the “Population Mitotic Cells (%)” value [2, 4] was 33% and 34% and the “Population Normal (%)” value [2, 4] was 100%. The “Population Pyknosed Nuclei (%)” value [2, 4] was 24% and 13%, the “Population Tubulin-Different-Phenotype (%)” value [2, 4] was 51% and 38% and the “Population Apoptotic (%)” value [2, 5] was 50% and 55%. The “Population Fragmented Nuclei (%)” value [2, 5] was 5% and 4%, the “Population Healthy Nuclei (%)” value [2, 5] was 87% and 86% and the “Population Hoechst High Intensity Objects (%)” value [2, 5] was 0%. The “Population Membrane Permeable-Phenotype (%)” value [2, 5] was 0% and 1%, the “Population Mitochondria Different-Phenotype (%)” value [2, 5] was 0% and the “Population Mitotic Cells (%)” value [2, 5] was 50% and 44%. The “Population Normal (%)” value [2, 5] was 100% and 99% and the “Population Pyknosed Nuclei (%)” value [2, 5] was 7% and 8%.

— ChEMBL document CHEMBL5303300, “EUbOPEN Chemogenomics Library - Multiplex” (2023)
